Tests used:
[1] = Cytotoxicity against human Raji cells assessed as cell viability at 100 molar ratio; format: cell-based; details: read-out: Activity
Method in brief: (§1)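 Raji cells were treated with 32 pmol TPA to induce EBV early antigen activation. The test agent was added at 10, 100, 500 or 1000 mol ratio relative to TPA, and Raji cell viability was measured alongside EA activation.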

[2] = test system: IGROV-1; assay: Cytotoxicity against human IGROV1 cells after 48 hrs by SRB assay; format: functional; details: IGROV-1, 48 h
[3] = test system: SN12C; assay: Cytotoxicity against human SN12C cells after 48 hrs by SRB assay; format: functional
[4] = test system: OVCAR-8; assay: Cytotoxicity against human OVCAR8 cells after 48 hrs by SRB assay; format: functional; details: OVCAR-8, 48 h
[5] = Cytotoxicity against human Hs 578T cells after 48 hrs by SRB assay; format: functional
[6] = test system: TK-10; assay: Cytotoxicity against human TK-10 cells after 48 hrs by SRB assay; format: functional; details: TK-10, 48 h
Method in brief: (§2)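 Tested in the NCI panel of 60 human tumour cell lines covering lung, colon, melanoma, renal, ovarian, breast and leukaemia. At least five concentrations were run in 10-fold dilutions starting from 10^-4 M. Exposure was continuous for 48 h. Growth or viability was estimated by sulforhodamine B protein staining, and GI50 values were reported.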

[7] = test system: MDA-MB-231; assay: Cytotoxicity against human MDA-MB-231 cells after 48 hrs by SRB assay; format: functional; details: MDA-MB-231, 48 h
[8] = test system: OVCAR-5; assay: Cytotoxicity against human OVCAR5 cells after 48 hrs by SRB assay; format: functional; details: OVCAR-5, 48 h
[9] = test system: UACC-62; assay: Cytotoxicity against human UACC-62 cells after 48 hrs by SRB assay; format: functional; details: UACC-62, 48 h; method in brief: as §2
[10] = test system: KM12; assay: Cytotoxicity against human KM12 cells after 48 hrs by SRB assay; format: functional; details: KM12, 48 h
[11] = test system: NCI-H460; assay: Cytotoxicity against human NCI-H460 cells after 48 hrs by SRB assay; format: functional; details: NCI-H460, 48 h
[12] = Cytotoxicity against human HCT 116 cells after 48 hrs by SRB assay; format: functional; details: HCT-116, 48 h
[13] = test system: A549; assay: Cytotoxicity against human A549 cells after 48 hrs by SRB assay; format: functional; details: A549, 48 h
[14] = test system: HOP-92; assay: Cytotoxicity against human HOP-92 cells after 48 hrs by SRB assay; format: functional; details: HOP-92, 48 h
[15] = test system: Mus musculus; assay: Antiinflammatory activity against TPA-induced ear edema in mouse; format: functional
Method in brief: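 Specific-pathogen-free female ICR mice were housed five per cage at 24 ± 2 °C. Inflammation was induced on the ear with TPA at 1 µg/ear, and the test agent was applied per ear. Ear edema inhibition was expressed as ID50 in mg per ear.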

[16] = test system: SW-620; assay: Cytotoxicity against human SW620 cells after 48 hrs by SRB assay; format: functional; details: SW-620, 48 h
[17] = test system: SNB-19; assay: Cytotoxicity against human SNB-19 cells after 48 hrs by SRB assay; format: functional; details: SNB-19, 48 h
[18] = test system: HOP-62; assay: Cytotoxicity against human HOP-62 cells after 48 hrs by SRB assay; format: functional; details: HOP-62, 48 h
[19] = test system: SK-MEL-5; assay: Cytotoxicity against human SK-MEL-5 cells after 48 hrs by SRB assay; format: functional; details: SK-MEL-5, 48 h
[20] = test system: RPMI-8226; assay: Cytotoxicity against human RPMI8226 cells after 48 hrs by SRB assay; format: functional; details: RPMI-8226, 48 h
[21] = test system: EKVX; assay: Cytotoxicity against human EKVX cells after 48 hrs by SRB assay; format: functional
[22] = test system: OVCAR-3; assay: Cytotoxicity against human OVCAR-3 cells after 48 hrs by SRB assay; format: functional; details: OVCAR-3, 48 h
[23] = test system: U-251; assay: Cytotoxicity against human U251 cells after 48 hrs by SRB assay; format: functional; details: U-251, 48 h; method in brief: as §2
[24] = test system: SK-MEL-2; assay: Cytotoxicity against human SK-MEL-2 cells after 48 hrs by SRB assay; format: functional; details: SK-MEL-2, 48 h
[25] = test system: MCF7; assay: Cytotoxicity against human MCF7 cells after 48 hrs by SRB assay; format: functional; details: MCF7, 48 h
[26] = test system: HT-29; assay: Cytotoxicity against human HT-29 cells after 48 hrs by SRB assay; format: functional; details: HT-29, 48 h
[27] = test system: CAKI-1; assay: Cytotoxicity against human Caki-1 cells after 48 hrs by SRB assay; format: functional; details: CAKI-1, 48 h
[28] = test system: SF-295; assay: Cytotoxicity against human SF-295 cells after 48 hrs by SRB assay; format: functional; details: SF-295, 48 h
[29] = test system: T47D; assay: Cytotoxicity against human T47D cells after 48 hrs by SRB assay; format: functional; method in brief: as §2
[30] = test system: MOLT-4; assay: Cytotoxicity against human MOLT-4 cells after 48 hrs by SRB assay; format: functional; details: MOLT-4, 48 h
[31] = test system: K562; assay: Cytotoxicity against human K-562 cells after 48 hrs by SRB assay; format: functional; details: K562, 48 h
[32] = test system: RXF 393; assay: Cytotoxicity against human […] cells after 48 hrs by SRB assay; format: functional; details: RXF 393, 48 h
[33] = test system: MDA-MB-435; assay: Cytotoxicity against human MDA-MB-435 cells after 48 hrs by SRB assay; format: functional; details: MDA-MB-435, 48 h
[34] = test system: NCI-H322M; assay: Cytotoxicity against human NCI-H322M cells after 48 hrs by SRB assay; format: functional
[35] = test system: PC-3; assay: Cytotoxicity against human PC-3 cells after 48 hrs by SRB assay; format: functional; details: PC-3, 48 h
[36] = test system: 786-0; assay: Cytotoxicity against human 786-0 cells after 48 hrs by SRB assay; format: functional; details: 786-0, 48 h
[37] = test system: Raji; assay: Inhibition of TPA-induced EBV-early antigen activation in human Raji cells at 10 molar ratio relative to TPA; format: cell-based; set-up: scale not given: the % may be the effect or the level left; details: human gammaherpesvirus 4
[38] = test system: Raji; assay: Inhibition of TPA-induced EBV-early antigen activation in human Raji cells at 500 molar ratio relative to TPA; format: cell-based; set-up: scale not given: the % may be the effect or the level left; details: human gammaherpesvirus 4
[39] = test system: Raji; assay: Inhibition of TPA-induced EBV-early antigen activation in human Raji cells at 1000 molar ratio relative to TPA; format: cell-based; set-up: scale not given: the % may be the effect or the level left; details: human gammaherpesvirus 4
[40] = test system: CCRF-CEM; assay: Cytotoxicity against human CCRF-CEM cells after 48 hrs by SRB assay; format: functional
[41] = test system: NCI-H226; assay: Cytotoxicity against human NCI-H226 cells after 48 hrs by SRB assay; format: functional; details: NCI-H226, 48 h
[42] = test system: HCT-15; assay: Cytotoxicity against human HCT-15 cells after 48 hrs by SRB assay; format: functional; details: HCT-15, 48 h
[43] = test system: Malme-3M; assay: Cytotoxicity against human MALME-3M cells after 48 hrs by SRB assay; format: functional
[44] = test system: UO-31; assay: Cytotoxicity against human UO-31 cells after 48 hrs by SRB assay; format: functional; details: UO-31, 48 h; method in brief: as §2
[45] = test system: COLO 205; assay: Cytotoxicity against human COLO205 cells after 48 hrs by SRB assay; format: functional; details: COLO 205, 48 h
[46] = Cytotoxicity against human Raji cells assessed as cell viability at 10 molar ratio; format: cell-based; details: read-out: Activity; method in brief: as §1
[47] = Cytotoxicity against human Raji cells assessed as cell viability at 1000 molar ratio; format: cell-based; details: read-out: Activity; method in brief: as §1
[48] = Inhibition of TPA-induced EBV-early antigen activation in human Raji cells relative to TPA; format: cell-based, human gammaherpesvirus 4
[49] = test system: BT-549; assay: Cytotoxicity against human BT-549 cells after 48 hrs by SRB assay; format: functional; details: BT-549, 48 h
[50] = test system: NCI-H23; assay: Cytotoxicity against human NCI-H23 cells after 48 hrs by SRB assay; format: functional; details: NCI-H23, 48 h
[51] = test system: NCI-H522; assay: Cytotoxicity against human NCI-H522 cells after 48 hrs by SRB assay; format: functional; details: NCI-H522, 48 h
[52] = test system: Raji; assay: Inhibition of TPA-induced EBV-early antigen activation in human Raji cells at 100 molar ratio relative to TPA; format: cell-based; set-up: scale not given: the % may be the effect or the level left; details: human gammaherpesvirus 4
[53] = test system: NCI/ADR-RES; assay: Cytotoxicity against human NCI/ADR-RES cells after 48 hrs by SRB assay; format: functional
[54] = test system: UACC-257; assay: Cytotoxicity against human UACC-257 cells after 48 hrs by SRB assay; format: functional; details: UACC-257, 48 h; method in brief: as §2
[55] = test system: SF-268; assay: Cytotoxicity against human SF-268 cells after 48 hrs by SRB assay; format: functional; details: SF-268, 48 h
[56] = Cytotoxicity against human Raji cells assessed as cell viability at 500 molar ratio; format: cell-based; details: read-out: Activity; method in brief: as §1

- IC50 [48]: 470 molar ratio
Structure (SMILES): CC1(C)CC[C@]2(C(=O)O)CC[C@]3(C)C(=CC[C@@H]4[C@@]5(C)CC[C@H](O[C@@H]6O[C@H](C(=O)O)[C@@H](O)[C@H](O[C@@H]7O[C@H](CO)[C@H](O)[C@H](O)[C@H]7O)[C@H]6O[C@@H]6O[C@H](CO)[C@@H](O)[C@H](O)[C@H]6O)C(C)(C)[C@@H]5CC[C@]43C)[C@@H]2C1 [CALENDULAGYCOSIDE B]
- viability at 100 molar ratio [1]: > 80%
- GI50 [2]: > 100 µM
- GI50 [3]: 84 µM
- GI50 [4]: > 100 µM
- GI50 [5]: 97.4 µM
- GI50 [6]: > 100 µM
- GI50 [7]: 45 µM
- GI50 [8]: > 100 µM
- GI50 [9]: 23 µM
- GI50 [10]: > 100 µM
- GI50 [11]: > 100 µM
- GI50 [12]: > 100 µM
- GI50 [13]: > 100 µM
- GI50 [14]: > 100 µM
- ID50 [15]: 0.05 mg
- GI50 [16]: > 100 µM
- GI50 [17]: > 100 µM
- GI50 [18]: > 100 µM
- GI50 [19]: > 100 µM
- GI50 [20]: 50.9 µM
- GI50 [21]: > 100 µM
- GI50 [22]: > 100 µM
- GI50 [23]: 32.3 µM
- GI50 [24]: > 100 µM
- GI50 [25]: 53.5 µM
- GI50 [26]: 40.9 µM
- GI50 [27]: > 100 µM
- GI50 [28]: 31 µM
- GI50 [29]: > 100 µM
- GI50 [30]: 86.3 µM
- GI50 [31]: 81.1 µM
- GI50 [32]: > 100 µM
- GI50 [33]: > 100 µM
- GI50 [34]: 26 µM
- GI50 [35]: 20.6 µM
- GI50 [36]: > 100 µM
- Activity [37]: 100%
- Activity [38]: 40.3%
- Activity [39]: 5.1%
- GI50 [40]: > 100 µM
- GI50 [41]: > 100 µM
- GI50 [42]: 94.6 µM
- GI50 [43]: 79.9 µM
- GI50 [44]: 63.5 µM
- GI50 [45]: > 100 µM
- viability at 10 molar ratio [46]: > 80%
- viability at 1000 molar ratio [47]: 70%
- GI50 [49]: > 100 µM
- GI50 [50]: 20.2 µM
- GI50 [51]: 38.4 µM
- Activity [52]: 69.2%
- GI50 [53]: > 100 µM
- GI50 [54]: > 100 µM
- GI50 [55]: > 100 µM
- viability at 500 molar ratio [56]: > 80%
